Results: ChEMBL document CHEMBL1782022, “Potent macrocyclic inhibitors of insulin-regulated aminopeptidase (IRAP) by olefin ring-closing metathesis” (J Med Chem, 2011)

Legend:
[1] = Displacement of [3H]AL-11 from IRAP of CHO-K1 cell membrane preincubated for 40 mins in presence of 30 mM EDTA and 600 uM 1,10-Phenantrone after 30 mins by scintillation counting; assay type: cell membranes, Cricetulus griseus
How it was run: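 Chelators EDTA (5 mM final) and 1,10-phenanthroline (100 μM final) were present both in the 40 min, 37 °C preincubation of CHO-K1 membranes (4 × 10⁵ cells, 50 mM Tris-HCl pH 7.4) with compound (10⁻⁹–10⁻⁵ M) and during the binding step. Binding was 30 min at 37 °C with 3 nM [³H]AL-11, with unlabeled Ang IV for nonspecific binding. Read-out was GF/B filtration and β-counting, ≥2 experiments in duplicate. IC50 came from nonlinear regression and Ki via Cheng–Prusoff.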

[2] = Displacement of [3H]AL-11 from IRAP of CHO-K1 cell membrane after 30 mins by scintillation counting in presence of 30 mM EDTA and 600 uM 1,10-Phenantrone; assay type: cell membranes, Cricetulus griseus
How it was run: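 CHO-K1 membranes with endogenous IRAP (4 × 10⁵ cells) in 50 mM Tris-HCl pH 7.4 buffer were preincubated 40 min at 37 °C with compound (10⁻⁹–10⁻⁵ M final) without chelators. [³H]AL-11 (3 nM final) was then added with EDTA/1,10-Phe (final 5 mM/100 μM) for 30 min at 37 °C. Unlabeled Ang IV defined nonspecific binding. Bound radioactivity was collected on BSA-soaked GF/B filters and β-counted. Runs were ≥2× in duplicate. IC50 came from nonlinear regression and Ki from Cheng–Prusoff using the [³H]AL-11 KD.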

Aminopeptidase N = Aminopeptidase N (Homo sapiens, UniProt P15144); experiment: Inhibition of catalytic activity of recombinant human AP-N transfected in human HEK-293 cells assessed as cleavage of substrate L-leucine-p-nitroanilide to L-leucine and p-nitroaniline measured every 5 mins for 10 to 50 mins by spectrophotometric analysis; assay type: cell-based, HEK293
Sequence of Aminopeptidase N (P15144 whole entry): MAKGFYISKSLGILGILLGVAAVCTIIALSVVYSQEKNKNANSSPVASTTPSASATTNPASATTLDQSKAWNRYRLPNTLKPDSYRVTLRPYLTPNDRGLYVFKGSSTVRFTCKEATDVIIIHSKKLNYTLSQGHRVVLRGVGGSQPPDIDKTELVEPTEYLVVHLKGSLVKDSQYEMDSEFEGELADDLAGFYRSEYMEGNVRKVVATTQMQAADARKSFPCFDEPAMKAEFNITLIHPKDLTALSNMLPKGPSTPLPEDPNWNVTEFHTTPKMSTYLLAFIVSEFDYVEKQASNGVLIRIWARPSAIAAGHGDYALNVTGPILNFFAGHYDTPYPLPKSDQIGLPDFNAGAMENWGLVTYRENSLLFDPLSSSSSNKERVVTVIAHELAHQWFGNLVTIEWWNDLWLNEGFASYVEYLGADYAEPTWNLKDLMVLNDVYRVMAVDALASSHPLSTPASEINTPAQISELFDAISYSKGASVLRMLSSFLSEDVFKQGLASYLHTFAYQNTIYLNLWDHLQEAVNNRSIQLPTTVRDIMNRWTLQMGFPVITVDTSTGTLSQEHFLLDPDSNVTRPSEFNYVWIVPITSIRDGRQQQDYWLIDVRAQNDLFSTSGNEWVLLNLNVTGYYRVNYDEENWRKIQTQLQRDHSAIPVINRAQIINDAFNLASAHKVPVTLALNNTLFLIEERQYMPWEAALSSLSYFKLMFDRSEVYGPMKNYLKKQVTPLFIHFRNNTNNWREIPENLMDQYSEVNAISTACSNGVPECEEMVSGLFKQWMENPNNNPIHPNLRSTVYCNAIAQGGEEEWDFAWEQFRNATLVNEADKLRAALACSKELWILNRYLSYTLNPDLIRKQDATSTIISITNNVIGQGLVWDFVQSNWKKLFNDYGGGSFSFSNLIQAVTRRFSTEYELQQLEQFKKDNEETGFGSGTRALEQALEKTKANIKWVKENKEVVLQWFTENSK

Ki (Aminopeptidase N) [nM] | SMILES | Ki [1] [nM] | Ki [2] [nM]
 | N[C@H]1CCCC/C=C/C[C@@H](C(=O)NCc2ccccc2CC(=O)O)NC(=O)[C@H](Cc2ccc(O)cc2)NC1=O | 133 | 46.8
 | N[C@H]1CC/C=C/CC[C@@H](C(=O)NCc2ccccc2)NC(=O)[C@H](Cc2ccccc2)NC1=O | 3520 | 719
 | N[C@H]1CCCCCCC[C@@H](C(=O)NCc2ccccc2CC(=O)O)NC(=O)[C@H](Cc2ccc(O)cc2)NC1=O | 517 | 12.5
 | N[C@H]1CC/C=C\CC[C@@H](C(=O)NCc2ccccc2CC(=O)O)NC(=O)[C@H](Cc2ccc(O)cc2)NC1=O | 568 | 24.8
 | N[C@H]1CC/C=C/CC[C@@H](C(=O)NCc2ccccc2CC(=O)O)NC(=O)[C@H](Cc2ccc(O)cc2)NC1=O | 450 | 36.8
 | N[C@H]1CC/C=C/CC[C@@H](C(=O)NCc2ccccc2CC(=O)O)NC(=O)C[C@H](Cc2ccc(O)cc2)NC1=O | 74.2 | 9.8
> 100000 | CN1C(=O)[C@@H](N)CCC/C=C\CC[C@@H](C(=O)NCc2ccccc2)NC(=O)[C@@H]1Cc1ccc(O)cc1 |  | 
> 100000 | CN1C(=O)[C@@H](N)CCC/C=C/CC[C@@H](C(=O)NCc2ccccc2)NC(=O)[C@@H]1Cc1ccc(O)cc1 |  | 
> 100000 | CN1C(=O)[C@@H](N)CCCC/C=C\C[C@@H](C(=O)NCc2ccccc2)NC(=O)[C@@H]1Cc1ccc(O)cc1 |  | 
 | N[C@H]1CCCCCC[C@@H](C(=O)NCc2ccccc2CC(=O)O)NC(=O)[C@H](Cc2ccc(O)cc2)NC1=O | 631 | 28.9
 | N[C@H]1CC/C=C\CC[C@@H](C(=O)NCc2ccccc2)NC(=O)[C@H](Cc2ccccc2)NC1=O | 3470 | 287
> 100000 | CN1C(=O)[C@@H](N)CCCC/C=C/C[C@@H](C(=O)NCc2ccccc2)NC(=O)[C@@H]1Cc1ccc(O)cc1 |  | 
